Test results: ChEMBL document CHEMBL3784971, “Synthesis, characterization, antimicrobial and biofilm inhibitory studies of new esterquats” (Bioorg Med Chem Lett, 2016)
Active and inactive are the calls of the source. The rule behind the calls is not given here.

Experiments:
Candida parapsilosis [1] = test: Antimicrobial activity against Candida parapsilosis MTCC 1744 assessed as growth inhibition after 24 hrs by agar well diffusion method; format: functional; conditions: Lodderomyces parapsilosis, MTCC 1744, 24 h
Candida albicans [2] = test: Antimicrobial activity against Candida albicans MTCC 227 assessed as growth inhibition after 24 hrs by agar well diffusion method; format: functional; conditions: MTCC 227, 24 h
Candida albicans [3] = test: Fungicidal activity against Candida albicans MTCC 1637 after 24 hrs by serial dilution method; format: functional; conditions: MTCC 1637, 24 h
Candida albicans [4] = test: Antimicrobial activity against Candida albicans MTCC 3958 assessed as growth inhibition after 24 hrs by agar well diffusion method; format: functional; conditions: MTCC 3958, 24 h
[Candida] aaseri [5] = Fungicidal activity against Candida aaseri MTCC 1962 after 24 hrs by serial dilution method; format: functional; conditions: Yamadazyma aaseri, MTCC 1962, 24 h
Pichia sporocuriosa [6] = test: Antimicrobial activity against Issatchenkia hanoiensis MTCC 4755 assessed as growth inhibition after 24 hrs by agar well diffusion method; format: functional; conditions: MTCC 4755, 24 h
Pichia sporocuriosa [7] = test: Fungicidal activity against Issatchenkia hanoiensis MTCC 4755 after 24 hrs by serial dilution method; format: functional; conditions: MTCC 4755, 24 h
Candida albicans [8] = test: Antimicrobial activity against Candida albicans MTCC 3018 assessed as growth inhibition after 24 hrs by agar well diffusion method; format: functional; conditions: MTCC 3018, 24 h
Bacillus subtilis [9] = test: Antibiofilm activity against Bacillus subtilis MTCC 121 after 24 hrs by crystal violet staining based assay; format: functional, organism-based; conditions: MTCC 121, 24 h
Method in brief: (§1)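 Biofilm inhibition tested for amine esters and esterquats. IC50 values (µg/mL) are the mean of three determinations, with ciprofloxacin as reference.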

[Candida] aaseri [10] = Antimicrobial activity against Candida aaseri MTCC 1962 assessed as growth inhibition after 24 hrs by agar well diffusion method; format: functional; conditions: Yamadazyma aaseri, MTCC 1962, 24 h
Staphylococcus aureus [11] = test: Bactericidal activity against Staphylococcus aureus MLS16 MTCC 2940 after 24 hrs by serial dilution method; format: functional; conditions: MLS16 MTCC 2940, 24 h
Nakaseomyces glabratus [12] = test: Fungicidal activity against Candida glabrata MTCC 3019 after 24 hrs by serial dilution method; format: functional; conditions: MTCC 3019, 24 h
Candida albicans [13] = test: Antimicrobial activity against Candida albicans MTCC 3017 assessed as growth inhibition after 24 hrs by agar well diffusion method; format: functional; conditions: MTCC 3017, 24 h
Candida albicans [14] = test: Antimicrobial activity against Candida albicans MTCC 7315 assessed as growth inhibition after 24 hrs by agar well diffusion method; format: functional; conditions: MTCC 7315, 24 h
Candida albicans [15] = test: Fungicidal activity against Candida albicans MTCC 3018 after 24 hrs by serial dilution method; format: functional; conditions: MTCC 3018, 24 h
Candida albicans [16] = test: Fungicidal activity against Candida albicans MTCC 3017 after 24 hrs by serial dilution method; format: functional; conditions: MTCC 3017, 24 h
Bacillus subtilis [17] = test: Antimicrobial activity against Bacillus subtilis MTCC 121 assessed as growth inhibition after 24 hrs by agar well diffusion method; format: functional; conditions: MTCC 121, 24 h
Candida albicans [18] = test: Antimicrobial activity against Candida albicans MTCC 183 assessed as growth inhibition after 24 hrs by agar well diffusion method; format: functional; conditions: MTCC 183, 24 h
Candida albicans [19] = test: Fungicidal activity against Candida albicans MTCC 227 after 24 hrs by serial dilution method; format: functional; conditions: MTCC 227, 24 h
Candida albicans [20] = test: Fungicidal activity against Candida albicans MTCC 183 after 24 hrs by serial dilution method; format: functional; conditions: MTCC 183, 24 h
Candida albicans [21] = test: Antimicrobial activity against Candida albicans MTCC 4748 assessed as growth inhibition after 24 hrs by agar well diffusion method; format: functional; conditions: MTCC 4748, 24 h
Candida albicans [22] = test: Fungicidal activity against Candida albicans MTCC 854 after 24 hrs by serial dilution method; format: functional; conditions: MTCC 854, 24 h
Pseudomonas aeruginosa = test: Antimicrobial activity against Pseudomonas aeruginosa MTCC 2453 assessed as growth inhibition after 24 hrs by agar well diffusion method; format: functional; conditions: MTCC 2453, 24 h
Micrococcus luteus [23] = test: Bactericidal activity against Micrococcus luteus MTCC 2470 after 24 hrs by serial dilution method; format: functional; conditions: MTCC 2470, 24 h
Candida albicans [24] = test: Fungicidal activity against Candida albicans MTCC 3958 after 24 hrs by serial dilution method; format: functional; conditions: MTCC 3958, 24 h
Staphylococcus aureus [25] = test: Bactericidal activity against Staphylococcus aureus MLS16 MTCC 2940 sessile forms assessed as increase in intracellular ROS accumulation in at 0.5 to 2 ug/mL after 24 hrs by DCFHDA staining based fluorometric assay; format: functional, organism-based
Method in brief: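 Intracellular ROS measured in cells of mature biofilms using the general ROS fluorescent probe 2′,7′-dichlorofluorescein-diacetate (DCFH-DA), read as increase in fluorescence. Sessile cells and the supernatant were measured separately.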

Staphylococcus aureus [26] = test: Antimicrobial activity against Staphylococcus aureus MTCC 96 assessed as growth inhibition after 24 hrs by agar well diffusion method; format: functional; conditions: MTCC 96, 24 h
Raoultella planticola [27] = test: Antimicrobial activity against Klebsiella planticola MTCC 530 assessed as growth inhibition after 24 hrs by agar well diffusion method; format: functional; conditions: MTCC 530, 24 h
Raoultella planticola [28] = test: Bactericidal activity against Klebsiella planticola MTCC 530 after 24 hrs by serial dilution method; format: functional; conditions: MTCC 530, 24 h
Micrococcus luteus [29] = test: Antimicrobial activity against Micrococcus luteus MTCC 2470 assessed as growth inhibition after 24 hrs by agar well diffusion method; format: functional; conditions: MTCC 2470, 24 h
Escherichia coli [30] = test: Bactericidal activity against Escherichia coli MTCC 739 after 24 hrs by serial dilution method; format: functional; conditions: MTCC 739, 24 h
Candida albicans [31] = test: Fungicidal activity against Candida albicans MTCC 4748 after 24 hrs by serial dilution method; format: functional; conditions: MTCC 4748, 24 h
Bacillus subtilis [32] = test: Bactericidal activity against Bacillus subtilis MTCC 121 after 24 hrs by serial dilution method; format: functional; conditions: MTCC 121, 24 h
Staphylococcus aureus [33] = test: Antibiofilm activity against Staphylococcus aureus MTCC 96 after 24 hrs by crystal violet staining based assay; format: functional, organism-based; conditions: MTCC 96, 24 h; method in brief: as §1
Micrococcus luteus [34] = test: Antibiofilm activity against Micrococcus luteus MTCC 2470 after 24 hrs by crystal violet staining based assay; format: functional, organism-based; conditions: MTCC 2470, 24 h; method in brief: as §1
Pichia kudriavzevii [35] = test: Antimicrobial activity against Candida krusei MTCC 3020 assessed as growth inhibition after 24 hrs by agar well diffusion method; format: functional; conditions: MTCC 3020, 24 h
Nakaseomyces glabratus [36] = test: Antimicrobial activity against Candida glabrata MTCC 3019 assessed as growth inhibition after 24 hrs by agar well diffusion method; format: functional; conditions: MTCC 3019, 24 h
Candida albicans [37] = test: Antimicrobial activity against Candida albicans MTCC 1637 assessed as growth inhibition after 24 hrs by agar well diffusion method; format: functional; conditions: MTCC 1637, 24 h
Escherichia coli [38] = test: Antimicrobial activity against Escherichia coli MTCC 739 assessed as growth inhibition after 24 hrs by agar well diffusion method; format: functional; conditions: MTCC 739, 24 h
Staphylococcus aureus [39] = test: Bactericidal activity against Staphylococcus aureus MTCC 96 after 24 hrs by serial dilution method; format: functional; conditions: MTCC 96, 24 h
Pichia kudriavzevii [40] = test: Fungicidal activity against Candida krusei MTCC 3020 after 24 hrs by serial dilution method; format: functional; conditions: MTCC 3020, 24 h
Staphylococcus aureus [41] = test: Antimicrobial activity against Staphylococcus aureus MLS16 MTCC 2940 assessed as growth inhibition after 24 hrs by agar well diffusion method; format: functional; conditions: MLS16 MTCC 2940, 24 h
Staphylococcus aureus [42] = test: Antibiofilm activity against Staphylococcus aureus MLS16 MTCC 2940 after 24 hrs by crystal violet staining based assay; format: functional, organism-based; conditions: MLS16 MTCC 2940, 24 h; method in brief: as §1
Candida parapsilosis [43] = test: Fungicidal activity against Candida parapsilosis MTCC 1744 after 24 hrs by serial dilution method; format: functional; conditions: Lodderomyces parapsilosis, MTCC 1744, 24 h
Candida albicans [44] = test: Fungicidal activity against Candida albicans MTCC 7315 after 24 hrs by serial dilution method; format: functional; conditions: MTCC 7315, 24 h
Candida albicans [45] = test: Antimicrobial activity against Candida albicans MTCC 854 assessed as growth inhibition after 24 hrs by agar well diffusion method; format: functional; conditions: MTCC 854, 24 h

CCCCCC[N+](C)(CCCCCCCCCCC(=O)OC)CCCCCCCCCCC(=O)OC.[Cl-] gave an MIC (Candida parapsilosis [1]) of 15.6 µg/mL, an MIC (Candida albicans [2]) of 15.6 µg/mL and an MFC (Candida albicans [3]) of 31.2 µg/mL. For the same compound, the MIC (Candida albicans [4]) was 15.6 µg/mL, the MFC ([Candida] aaseri [5]) was 15.6 µg/mL and the MIC (Pichia sporocuriosa [6]) was 15.6 µg/mL. The MFC (Pichia sporocuriosa [7]) was 31.2 µg/mL, the MIC (Candida albicans [8]) was 15.6 µg/mL and the IC50 (Bacillus subtilis [9]) was 4.1 µg/mL. The MIC ([Candida] aaseri [10]) was 7.8 µg/mL, the MBC (Staphylococcus aureus [11]) was 3.9 µg/mL and the MFC (Nakaseomyces glabratus [12]) was 31.2 µg/mL. The MIC (Candida albicans [13]) was 7.8 µg/mL, the MIC (Candida albicans [14]) was 15.6 µg/mL and the MFC (Candida albicans [15]) was 31.2 µg/mL. It also gave an MFC (Candida albicans [16]) of 15.6 µg/mL, an MIC (Bacillus subtilis [17]) of 7.8 µg/mL and an MIC (Candida albicans [18]) of 15.6 µg/mL. For the same compound, the MFC (Candida albicans [19]) was 31.2 µg/mL, the MFC (Candida albicans [20]) was 31.2 µg/mL and the MIC (Candida albicans [21]) was 7.8 µg/mL. For the same compound, the MFC (Candida albicans [22]) was 62.5 µg/mL, the MIC (Pseudomonas aeruginosa) was greater than 125 µg/mL and the MBC (Micrococcus luteus [23]) was 3.9 µg/mL. The MFC (Candida albicans [24]) was 15.6 µg/mL, the Activity (Staphylococcus aureus [25]) was “Active” and the MIC (Staphylococcus aureus [26]) was 3.9 µg/mL. For the same compound, the MIC (Raoultella planticola [27]) was greater than 125 µg/mL, the MBC (Raoultella planticola [28]) was greater than 125 µg/mL and the MIC (Micrococcus luteus [29]) was 1.9 µg/mL. It also gave an MBC (Escherichia coli [30]) greater than 125 µg/mL, an MFC (Candida albicans [31]) of 7.8 µg/mL and an MBC (Bacillus subtilis [32]) of 15.6 µg/mL. It also gave an IC50 (Staphylococcus aureus [33]) of 1.9 µg/mL, an IC50 (Micrococcus luteus [34]) of 1.5 µg/mL and an MIC (Pichia kudriavzevii [35]) of 31.2 µg/mL. The MIC (Nakaseomyces glabratus [36]) was 15.6 µg/mL, the MIC (Candida albicans [37]) was 15.6 µg/mL and the MIC (Escherichia coli [38]) was greater than 125 µg/mL. It also gave an MBC (Staphylococcus aureus [39]) of 7.8 µg/mL, an MFC (Pichia kudriavzevii [40]) of 62.5 µg/mL and an MIC (Staphylococcus aureus [41]) of 3.9 µg/mL. The IC50 (Staphylococcus aureus [42]) was 0.9 µg/mL, the MFC (Candida parapsilosis [43]) was 31.2 µg/mL and the MFC (Candida albicans [44]) was 31.2 µg/mL. It also gave an MIC (Candida albicans [45]) of 31.2 µg/mL.
